Measured values: ChEMBL document CHEMBL1143938, “Synthesis and antiviral activities of novel chiral cyanoacrylate derivatives with (E) configuration” (2008)
Activity calls are given as the source filed them. The calls are words filed in the database; no cut-off is given here.

Assays:
Tobacco mosaic virus [1] = assay: Antiviral activity against TMV-infected tobacco leaves assessed as viral inactivation at 500 mg/L; format: functional
Nicotiana tabacum [2] = assay: Effect on accumulation of PR5 mRNA in tobacco leaf after 12 hrs; format: functional, organism-based
Procedure, shortened: (§1)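 Leaf RNA came from water-, TMV- and treated-plus-TMV tobacco. PR-1a and PR-5 were amplified by semi-quantitative PCR (annealing 58 °C; 1.5% agarose, ethidium bromide) and by real-time PCR. Real-time values were taken relative to β-actin by ΔΔCT, n = 4, in triplicate.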

Nicotiana tabacum [3] = assay: Stimulation of peroxidase activity in Nicotiana tabacum after 5 days
Nicotiana tabacum [4] = assay: Stimulation of leaf size in Nicotiana tabacum relative to water treated control; format: functional, organism-based
Nicotiana tabacum [5] = assay: Effect on accumulation of PR1a mRNA in tobacco leaf upto […] after 1 day; format: functional, organism-based; procedure, shortened: as §1
Nicotiana tabacum [6] = assay: Effect on accumulation of PR1a mRNA in tobacco leaf on day 2; format: functional, organism-based; procedure, shortened: as §1
Nicotiana tabacum [7] = assay: Effect on accumulation of PR5 mRNA in tobacco leaf upto […] after 1 day; format: functional, organism-based; procedure, shortened: as §1
Tobacco mosaic virus [8] = assay: Antiviral activity against TMV-infected tobacco leaves assessed as curative effect against viral disease at 500 mg/L; format: functional
Nicotiana tabacum [9] = assay: Stimulation of L-phenylalanine ammonia-lyase level in Nicotiana tabacum assessed as per mg of protein after 7 days; format: functional
Procedure, shortened: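 TMV-inoculated Nicotiana tabacum treated at 500 ppm and sampled at 1, 3, 5 and 7 days. Water and TMV-only treatments served as controls. Leaves were homogenized on ice in 5 mM 2-mercaptoethanol-boric acid buffer (pH 8.8) and centrifuged, and enzyme activity was read in the supernatant. PAL was expressed per mg protein. Means of n = 3, with one-way ANOVA and LSD.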

Tobacco mosaic virus [10] = assay: Antiviral activity against TMV-infected tobacco leaves assessed as protection against viral infection at 500 mg/L; format: functional

| Compound | Activity (Tobacco mosaic virus [1]) [%] | Activity (Nicotiana tabacum [2]) | Activity (Nicotiana tabacum [3]) | Activity (Nicotiana tabacum [4]) | Activity (Nicotiana tabacum [5]) | Activity (Nicotiana tabacum [6]) | Activity (Nicotiana tabacum [7]) | Activity (Tobacco mosaic virus [8]) [%] | Activity (Nicotiana tabacum [9]) [EU/mg] | Activity (Tobacco mosaic virus [10]) [%] |
| --- | --- | --- | --- | --- | --- | --- | --- | --- | --- | --- |
| CCOC(=O)/C(C#N)=C(\NCc1ccccc1)N[C@H](C)c1ccc(F)cc1 | 49.5 | Active | Active | Active | Active | Active | Active | 64 | 5.88 | 65.7 |
| CNCC(=O)N[C@@H](CO)C(=O)N[C@H]1C(O)[C@@H](O)[C@H](n2ccc(N)nc2=O)O[C@@H]1C(N)=O (single isomer, unassigned) [NINGNANMYCIN] | 50 |  |  |  |  |  |  | 57.8 |  | 100 |
